ChEMBL document CHEMBL4828701, “An Integrated Strategy for the Detection, Dereplication, and Identification of DNA-Binding Biomolecules from Complex Natural Product Mixtures” (J Nat Prod, 2021)
Calls of active or inactive are those of the source. The rule behind the calls is not given here.

Tests used:
[1] = Aqueous solubility of the compound; conditions: buffer
Salmon testes DNA [2] = assay: Covalent binding affinity to salmon DNA measured after 30 mins by UV based spectroscopic method; type: nucleic-acid assay; conditions: Salmo salar
Procedure, shortened: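 After 30 min room-temperature incubation with salmon sperm DNA in TE/15% glycerol buffer and 100 kDa ultrafiltration, retained complexes were washed with 30% MeOH (3× 5000g, 10 °C). Ligands were then released with 95% MeOH/1% formic acid for 20 min, refiltered, dried, taken up in MeOH, and analysed by LC-PDA-MS/MS against no-DNA controls.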

MDA-MB-231 = assay: Antiproliferative activity against human MDA-MB-231 assessed as cell growth inhibition after 48 hrs by SRB assay; type: functional; conditions: for CC50: read-out: LC50 (the source's name)
Procedure, shortened: (§1)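 MDA-MB-231 and MDA-MB-453 cells in modified IMEM with 5% FBS and 30 μg/mL gentamicin, 37 °C, 5% CO2, used within 4 months of thaw. After overnight adherence, cells had 48 h compound treatment (DMSO 0.5% v/v final). Growth was read by SRB assay, with GI50 from nonlinear regression as the mean of 3 or 4 experiments ±SEM.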

HCC1937 = assay: Antiproliferative activity against human HCC1937 assessed as cell growth inhibition after 48 hrs by SRB assay; type: functional
Procedure, shortened: (§2)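 HCC1937, HCC70 and SJCRH30 cells in RPMI-1640 with 10% FBS and 50 μg/mL gentamicin, 37 °C, 5% CO2, used within 4 months of thaw. Plated cells adhered overnight before 48 h compound exposure (DMSO 0.5% v/v final). Read-out was SRB, with GI50 by nonlinear regression from 3 or 4 experiments ±SEM.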

HCC70 = assay: Antiproliferative activity against human HCC70 assessed as cell growth inhibition after 48 hrs by SRB assay; type: functional; conditions: for CC50: read-out: LC50 (the source's name); procedure, shortened: as §2
A673 = assay: Antiproliferative activity against human A673 assessed as cell growth inhibition after 48 hrs by SRB assay; type: functional; conditions: for CC50: read-out: LC50 (the source's name)
Procedure, shortened: (§3)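 A-673 and HCC1806 cells in RPMI-1640 with 5% FBS, 37 °C, 5% CO2, used within 4 months of thaw. Cells were plated and left overnight, then exposed to compounds in DMSO (0.5% v/v final) for 48 h. SRB staining followed, with GI50 fitted by nonlinear regression, as the mean of 3 or 4 experiments ±SEM.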

HCC1806 = assay: Antiproliferative activity against human HCC1806 assessed as cell growth inhibition after 48 hrs by SRB assay; type: functional; conditions: for CC50: read-out: LC50 (the source's name); procedure, shortened: as §3
SJRH30 = assay: Antiproliferative activity against human SJRH30 assessed as cell growth inhibition after 48 hrs by SRB assay; type: functional; procedure, shortened: as §2
MDA-MB-453 = assay: Antiproliferative activity against human MDA-MB-453 assessed as cell growth inhibition after 48 hrs by SRB assay; type: functional; procedure, shortened: as §1
Salmon testes DNA [3] = assay: Binding affinity to salmon DNA groove measured after 30 mins by UV based spectroscopic method; type: nucleic-acid assay; conditions: Salmo salar
Procedure, shortened: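 Compounds (typically 5–50 μg) in 200 μL water/MeOH were added to 400 μL salmon sperm DNA stock (1 mg/mL in 10 mM Tris, 1 mM EDTA, pH 8.0, 15% glycerol) and incubated 30 min at room temperature. Samples were ultrafiltered (100 kDa, 5000g, 10 °C), and filtrate peak areas (UV 254 nm, LC-PDA-MS/MS) were compared with no-DNA buffer controls.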

| SMILES | solubility [1] | GI50 (MDA-MB-231) [µM] | TGI (MDA-MB-231) [µM] | CC50 (MDA-MB-231) [µM] | GI50 (HCC1937) [µM] | TGI (HCC1937) [µM] | GI50 (HCC70) [µM] | TGI (HCC70) [µM] | CC50 (HCC70) [µM] | GI50 (A673) [µM] | TGI (A673) [µM] | CC50 (A673) [µM] | GI50 (HCC1806) [µM] | TGI (HCC1806) [µM] | CC50 (HCC1806) [µM] | GI50 (SJRH30) [µM] | TGI (SJRH30) [µM] | GI50 (MDA-MB-453) [µM] | TGI (MDA-MB-453) [µM] | other results |
| --- | --- | --- | --- | --- | --- | --- | --- | --- | --- | --- | --- | --- | --- | --- | --- | --- | --- | --- | --- | --- |
| CN(C)CCN(Cc1cccs1)c1ccccn1 [METHAPYRILENE] | Insoluble | – | – | – | – | – | – | – | – | – | – | – | – | – | – | – | – | – | – | – |
| N[C@@H](Cc1ccc(N(CCCl)CCCl)cc1)C(=O)O [MELPHALAN] | Insoluble | – | – | – | – | – | – | – | – | – | – | – | – | – | – | – | – | – | – | Activity (Salmon testes DNA [2]): Active |
| Nc1c2ccccc2nc2ccccc12 [AMINACRINE] | Insoluble | – | – | – | – | – | – | – | – | – | – | – | – | – | – | – | – | – | – | – |
| O=NN(CCCl)C(=O)NCCCl [CARMUSTINE] | Insoluble | – | – | – | – | – | – | – | – | – | – | – | – | – | – | – | – | – | – | Activity (Salmon testes DNA [2]): Active |
| Cc1c2ccncc2c(C)c2c1[nH]c1ccccc12 [ELLIPTECINE] | Insoluble | – | – | – | – | – | – | – | – | – | – | – | – | – | – | – | – | – | – | – |
| COc1ccc2cc1Oc1ccc(cc1)C[C@H]1c3c(cc4c(c3Oc3cc5c(cc3OC)CCN(C)[C@@H]5C2)OCO4)CCN1C [CEPHARANTHINE] | – | 5.3 | 7.7 | 12 | 6 | 14 | 5.8 | 9.6 | 17 | 4.5 | 5.8 | 7.5 | 7.2 | 12 | 19 | 3.8 | 5.7 | 5.5 | 7.8 | – |
| NC[C@@H]1O[C@H](O[C@H]2[C@@H](O)[C@H](O[C@@H]3[C@@H](O)[C@H](N)C[C@H](N)[C@H]3O[C@H]3O[C@H](CN)[C@@H](O)[C@H](O)[C@H]3N)O[C@@H]2CO)[C@H](N)[C@@H](O)[C@@H]1O [FRAMYCETIN] | Soluble | – | – | – | – | – | – | – | – | – | – | – | – | – | – | – | – | – | – | Activity (Salmon testes DNA [3]): Active |
| COc1ccc2cc1Oc1ccc(cc1)C[C@H]1c3cc(c(OC)cc3CCN1C)Oc1c(OC)c(OC)cc3c1[C@H](C2)N(C)CC3 [FANCHININ] | – | 5 | 7.4 | 12 | 4.2 | 10 | 3.4 | 5.9 | 11 | 4 | 6 | 8.9 | 5.1 | 8.5 | 15 | 3 | 4.3 | 3.3 | 4.8 | – |
| COc1cc2c(cc1O)[C@@H](Cc1ccc(O)c(Oc3ccc(C[C@@H]4c5cc(OC)c(OC)cc5CCN4C)cc3)c1)N(C)CC2 [DARUISOLINE] | – | 13 | 19 | 30 | 6.9 | 11 | 8.8 | 13 | 19 | 9.2 | 13 | 19 | 17 | 27 | 41 | 3.7 | 6 | 9 | 14 | – |
